Type in all cases: functional
The species named for one test is Xenopus laevis. In words: Effect of compound (20 uM) on maxi-K-mediated outward current in Xenopus laevis oocytes expressing the cloned hSlo maxi-K channels was determined. In outline:
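Two-electrode voltage clamp of Xenopus laevis oocytes expressing cloned hSlo maxi-K channels; single 20 μM drug concentration applied, measuring iberiotoxin-sensitive outward K⁺ current in at least five oocytes per compound; result given as mean percent change in hSlo current versus drug-free control (100%).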

The species entered for test [1] is Oryctolagus cuniculus. Nature of the test: Percentage inhibition of isometric force in response to 10 uM compound in isolated rabbit corpus cavernosum precontracted with 3 uM phenylephrine. In outline:
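New Zealand white rabbit (3.4–3.7 kg) corpus cavernosum strips (3–5 mm) in oxygenated modified Krebs Henseleit bicarbonate buffer, 37 °C, equilibrated ≥1 h at 1.0 g resting tension; contracted with phenylephrine 3 μM to steady force before compound; isometric force read; percent inhibition of phenylephrine-induced force relative to vehicle control.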

The species named for test [2] is Oryctolagus cuniculus. In words: Tested for concentration dependent relaxation over a period of 90 min in isolated rabbit corpus cavernosum. As to conditions: 1.5 h.

As usually defined, the Inhibition is the percentage by which the read-out fell short of the control. In the test listed under Xenopus laevis, `OCCCc1c(O)nc2ccc(C(F)(F)F)cc2c1-c1cc(Cl)ccc1O` showed an Increase of 292%. This compound also displayed an Inhibition in the test listed under Oryctolagus cuniculus [1] of 43%.
With `OCc1c(O)nc2ccc(C(F)(F)F)cc2c1-c1cc(Cl)ccc1O`, the Increase in the test filed under Xenopus laevis was determined as 198%. The compound further came in with an Inhibition in the test filed under Oryctolagus cuniculus [1] of 36%.
Turning to `COc1ccc(Cl)cc1-c1c(/C=C/CO)c(O)nc2ccc(C(F)(F)F)cc12`, the Increase in the test filed under Xenopus laevis was determined as 223%. The Inhibition in the test listed under Oryctolagus cuniculus [1] was found to be 31.8%.
In turn, `OC/C=C/c1c(O)nc2ccc(C(F)(F)F)cc2c1-c1cc(Cl)ccc1O` displayed an Increase in the test listed under Xenopus laevis of 257%. This compound returned an Inhibition in the test filed under Oryctolagus cuniculus [1] of 46%.
The corresponding values for `O=c1[nH]c2cc(C(F)(F)F)ccc2n1-c1cc(Cl)ccc1O` are 132% and 31%.
Turning to `COc1ccc(Cl)cc1-c1c(CCO)c(O)nc2ccc(C(F)(F)F)cc12`, the Increase in the test filed under Xenopus laevis amounted to 211%. The same compound gave an Inhibition in the test listed under Oryctolagus cuniculus [1] of 26.8%.
In the case of `COc1ccc(Cl)cc1-c1c(CCCO)c(O)nc2ccc(C(F)(F)F)cc12`, the Increase in the test listed under Xenopus laevis is given as 258%. The compound further gave an Inhibition in the test filed under Oryctolagus cuniculus [1] of 35.7%.
With `COc1ccc(Cl)cc1-c1c(CO)c(O)nc2ccc(C(F)(F)F)cc12`, the Increase in the test filed under Xenopus laevis is reported as 114%.
The IC50 is the concentration that inhibits the measured activity by half. A high value points to a need for much substance. In turn, `O=c1[nH]c2ccc(C(F)(F)F)cc2c(-c2cc(Cl)ccc2O)c1CCO` [BMS-223131] displayed a half-maximal inhibitory concentration (IC50) in the test listed under Oryctolagus cuniculus [2] of 5 µM. Besides, the Increase in the test filed under Xenopus laevis was determined as 378%. The compound further came in with an Inhibition in the test listed under Oryctolagus cuniculus [1] of 83.7%.

Source of the values: ChEMBL document CHEMBL1145822, “4-Aryl-3-(hydroxyalkyl)quinolin-2-ones: novel maxi-K channel opening relaxants of corporal smooth muscle targeted for erectile dysfunction” (J Med Chem, 2003).
